Data on 26 compounds can be found in ChEMBL document CHEMBL1122209, “Synthesis of N-[[(substituted-phenyl)carbonyl]amino]-1,2,3,6-tetrahydropyridines with analgesic and hyperglycemic activity” (J Med Chem, 1982).

In assay [1] the test system is Mus musculus. Put plainly: Analgesic activity was measured by phenylquinone writhing test in male Swiss albino mice at a dose of 0.004 mg/Kg, sc. It is filed as functional. The gist of the method: (§1)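 Groups of five male Swiss albino mice (18-22 g). Test agent was suspended in physiological saline with Tween 80 by ultrasonic mixing and given sc. After 30 min, 0.03% phenyl-p-benzoquinone was given ip at 0.1 mL/10 g body weight. Total writhes were counted and compared with a vehicle-treated control group: % change = 100 − (treated writhes/control writhes × 100).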

The subject of assay [2] is Rattus norvegicus. Put plainly: Percentage change in blood glucose concentration in male Wistar rats after 2 hr post treatment at a dose of 100 mg/Kg po. The class given is functional. The gist of the method:
(§2)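 Groups of four male Wistar rats (230-260 g), fasted overnight. Test agent was suspended in 1% tragacanth in distilled water and given orally. Tail capillary blood was drawn at 0, 2 and 4 h. Serum glucose was determined spectrophotometrically from enzymatically produced NADH₂ (Barthelma-Czok procedure). Results are the mean of four animals; a positive value means hyperglycemic, a negative value hypoglycemic.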

Assay [3] has as its system Rattus norvegicus. Put plainly: Percentage change in blood glucose concentration in male Wistar rats after 4 hr post treatment at a dose of 100 mg/Kg po. It is filed as functional. The gist of the method: as §2
Assay [4] deals with Rattus norvegicus. The experiment in a line: Percentage change in blood glucose concentration in male Wistar rats after 2 hr post treatment at a dose of 100 mg/Kg po; Hypoglycemic. It is filed as functional. The gist of the method: as §2
The subject of assay [5] is Rattus norvegicus. Put plainly: Percentage change in blood glucose concentration in male Wistar rats after 4 hr post treatment at a dose of 100 mg/Kg po; Hypoglycemic. It is filed as functional. The gist of the method:
as §2

Assay [6] relates to Rattus norvegicus. The experiment in a line: Percentage change in blood glucose concentration in male Wistar rats after 2 hr post treatment at a dose of 30 mg/Kg po; Hyperglycemic. It is filed as functional. A digest of the protocol:
as §2

In assay [7] the test system is Mus musculus. The experiment in a line: Analgesic activity was measured by phenylquinone writhing test in male Swiss albino mice at a dose of 0.004 mg/Kg, sc. The class given is functional. The gist of the method: as §1
In general terms: An intraperitoneal irritant provokes the stretching counted in writhing tests.

Assay [8] deals with Rattus norvegicus. Put plainly: Percentage change in blood glucose concentration in male Wistar rats after 2 hr post treatment at a dose of 100 mg/Kg po; Hyperglycemic. The class given is functional. The gist of the method:
as §2

The test system of assay [9] is Rattus norvegicus. Put plainly: Percentage change in blood glucose concentration in male Wistar rats after 4 hr post treatment at a dose of 100 mg/Kg po; Hyperglycemic. It is filed as functional. The gist of the method:
as §2

The test system of assay [10] is Mus musculus. The experiment in a line: Analgesic activity was measured by phenylquinone writhing test in male Swiss albino mice at a dose of 0.038 mg/Kg, sc. Particulars: read-out: Inhibition.
The subject of assay [11] is Mus musculus. Put plainly: Analgesic activity was measured by phenylquinone writhing test in male Swiss albino mice at a dose of 3.1 mg/Kg, sc. To be noted: read-out: Inhibition.
Assay [12] concerns Rattus norvegicus. The experiment in a line: Percentage change in blood glucose concentration in male Wistar rats after 4 hr post treatment at a dose of 30 mg/Kg po; Hyperglycemic. The class given is functional. The gist of the method: as §2
For assay [13], the system named is Mus musculus. Put plainly: Analgesic activity was measured by phenylquinone writhing test in male Swiss albino mice at a dose of 50 mg/Kg, sc. The class given is functional. The gist of the method:
as §1

The subject of assay [14] is Rattus norvegicus. The experiment in a line: Antiinflammatory activity was measured by carrageenan-induced paw edema test in female Sprague-Dawley rats at dose of 12 mg/Kg sc after 3h. In general terms: In the carrageenan paw model, swelling and tenderness develop within hours.
The test system of assay [15] is Rattus norvegicus. The experiment in a line: Antiinflammatory activity was measured by carrageenan-induced paw edema test in female Sprague-Dawley rats at dose of 12 mg/Kg sc after 5 hr.

`O=C(NN1CC=CCC1)c1ccccc1`: the inhibition in vivo at 0.004 mg/kg in assay [1] came to 73.6%. Also, the Change in assay [2] amounted to 78%; in [3] it was 50%.
`O=C(NN1CC=CCC1)c1cc(Cl)cc(Cl)c1`: the inhibition in vivo at 0.004 mg/kg in assay [1] worked out at 69.6%. Also, the Change was found to be 3.8% in assay [2] and 18.5% in assay [3].
As to `O=C(NN1CC=CCC1)c1ccc(C(F)(F)F)cc1`, in assay [1], the inhibition in vivo at 0.004 mg/kg worked out at 46.4%. Moreover, the Change in [2] was determined as 43.3%; in assay [3], 37.3%.
In [1], `O=C(NN1CC=CCC1)c1ccccc1Cl` returned an inhibition in vivo at 0.004 mg/kg of 52%. Also, the Change in [2] turned out to be 16.9%; in [3], 21.4%.
Compound `Cc1ccccc1C(=O)NN1CC=CCC1` displayed an inhibition in vivo at 0.004 mg/kg in assay [1] of 72%. The Change is reported as -2.8% in assay [4] and -6.3% in assay [5].
With `O=C(NN1CC=CCC1)c1ccccc1F`, the inhibition in vivo at 0.004 mg/kg in assay [1] was found to be 64.8%. Besides, the figures for the Change in [2], in [6] and in assay [3] were 213%, 50% and 127%, respectively.
As to `O=C(NN1CC=CCC1)c1ccc(Cl)cc1`, the inhibition in vivo at 0.004 mg/kg in [1] was 61.6%. In addition, the Change is on record as 109% in assay [2] and 26% in [3].
As to `O=C(NN1CC=CCC1)c1ccc(Cl)cc1Cl`, in assay [1], the inhibition in vivo at 0.004 mg/kg was determined as 57.2%. In addition, the Change in [4] is recorded as -6.5%; in assay [3] it was 1.3%.
Take `COc1cccc(C(=O)NN2CC=CCC2)c1`: the inhibition in vivo at 0.004 mg/kg in assay [1] came to 68.8%. Besides, the values for the Change in [2] and in [3] were 113.3% and 72.8%, respectively.
The corresponding values for `Cc1ccc(C(=O)NN2CC=CCC2)cc1C` are 60.8%, 92.3% and 62.8%.
The corresponding values for `O=C(NN1CC=CCC1)c1ccc(F)cc1` are 55.2%, 124% and 154%.
The corresponding values for `COc1ccccc1C(=O)NN1CC=CCC1` are 69.6%, 5.8% and 6.3%.
Regarding `O=C(NN1CC=CCC1)c1ccc([N+](=O)[O-])cc1`, in [7], the inhibition in vivo at 0.004 mg/kg amounted to 51%. In addition, the Change worked out at 92.6% in [8] and 140.6% in assay [9].
The compound `COc1ccc(C(=O)NN2CC=CCC2)cc1` displayed an inhibition in vivo at 0.004 mg/kg in assay [1] of 57.6%. Further, the Change in assay [2] was determined as 69%; in assay [3] it was 26%.
On to `Cc1ccc(C(=O)NN2CC=CCC2)cc1`, for which, in assay [1], the inhibition in vivo at 0.004 mg/kg was determined as 48%. In addition, the Change is 73% in assay [2] and 41% in assay [3].
In the case of `CN1CC[C@]23c4c5ccc(O)c4O[C@H]2[C@@H](O)C=C[C@H]3[C@H]1C5`, in assay [10], the inhibition in vivo at 0.038 mg/kg came to 50%. The inhibition in vivo at 3.1 mg/kg in [11] came out at 50%.
Take `O=C(NN1CC=CCC1)c1ccc(Cl)c(Cl)c1`: the inhibition in vivo at 0.004 mg/kg in [1] turned out to be 48.8%. The Change was 50% in assay [2] and 59% in assay [3].
The corresponding values for `CC(C)(C)c1ccc(C(=O)NN2CC=CCC2)cc1` are 48.8%, 1.8% and 4.7%.
In the same order, the values of `O=C(NN1CC=CCC1)c1ccccc1C(F)(F)F` are 64%, 1.2% and 19.6%.
The corresponding values for `O=C(NN1CC=CCC1)c1cccc(C(F)(F)F)c1` are 54.4%, 114.8% and 102%.
In [1], `Cc1cccc(C(=O)NN2CC=CCC2)c1` registered an inhibition in vivo at 0.004 mg/kg of 56%. The Change in [2] turned out to be 117.2%; in assay [6] it was 50%; in assay [3] it was 108.5%; in assay [12], 50%.
`O=C(NN1CC=CCC1)c1cccc(F)c1` displayed an inhibition in vivo at 0.004 mg/kg in assay [1] of 65.6%. In addition, the Change in [2] amounted to 167.3%; in assay [3], 137.8%.
In turn, `CC(=O)Oc1ccccc1C(=O)O` [ASPIRIN] registered an inhibition in vivo at 50 mg/kg in [13] of 50%.
As for `CCCNC(=O)NS(=O)(=O)c1ccc(Cl)cc1` [CHLORPROPAMIDE], the Change in assay [4] is recorded as -42%; in assay [5], -38%.
Take `COc1ccc2c(c1)c(CC(=O)O)c(C)n2C(=O)c1ccc(Cl)cc1` [INDOMETHACIN]: the figures for the inhibition in vivo at 12 mg/kg in assay [14] and in assay [15] were 17% and 83%, respectively.
With `CCC(=O)O[C@](Cc1ccccc1)(c1ccccc1)[C@H](C)CN(C)C` [PROPOXYPHENE], the inhibition in vivo at 0.004 mg/kg in assay [1] came to 50%.
